In ChEMBL document CHEMBL3751726, “A stepwise dechlorination/cross-coupling strategy to diversify the vancomycin 'in-chloride'” (2016):
In brackets after ≈: the same amount, converted by molar mass.

Legend:
Type in all cases: functional
Staphylococcus aureus [1] = test: Antimicrobial activity against methicillin-susceptible Staphylococcus aureus ATCC 29213 after 18 to 20 hrs by microdilution method
How it was run: (§1)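 Standard microtiter plate-based broth microdilution assay. The top concentration tested was 64 µg/mL, so inhibition that was not reached is reported as >64 µg/mL. The strains are methicillin-susceptible S. aureus ATCC 29213 and vancomycin-susceptible E. faecalis MMX 101.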

Staphylococcus aureus [2] = test: Antimicrobial activity against methicillin-resistant Staphylococcus aureus MMX 2002 after 18 to 20 hrs by microdilution method
Enterococcus faecalis [3] = test: Antimicrobial activity against vancomycin-susceptible Enterococcus faecalis MMX 101 after 18 to 20 hrs by microdilution method; how it was run: as §1
Enterococcus faecalis [4] = test: Antimicrobial activity against vancomycin-resistant Enterococcus faecalis MMX 486 expressing VanA after 18 to 20 hrs by microdilution method
Enterococcus faecalis [5] = test: Antimicrobial activity against vancomycin-resistant Enterococcus faecalis MMX 202 expressing VanB after 18 to 20 hrs by microdilution method

SMILES	MIC (Staphylococcus aureus [1])	MIC (Staphylococcus aureus [2])	MIC (Enterococcus faecalis [3])	MIC (Enterococcus faecalis [4])	MIC (Enterococcus faecalis [5])
CN[C@@H](CC(C)C)C(=O)N[C@@H]1C(=O)N[C@H](CC(N)=O)C(=O)N[C@@H]2C(=O)N[C@@H]3C(=O)N[C@@H](C(=O)N[C@H](C(=O)O)c4cc(O)cc(O)c4-c4cc3ccc4O)[C@@H](O)c3ccc(c(-c4ccoc4)c3)Oc3cc2cc(c3O[C@H]2O[C@@H](CO)[C@H](O)[C@@H](O)[C@@H]2O[C@H]2C[C@](C)(N)[C@H](O)[C@H](C)O2)Oc2ccc(cc2)[C@@H]1O	64 µg/mL (≈ 44.2 µM)	64 µg/mL (≈ 44.2 µM)	> 64 µg/mL	> 64 µg/mL	> 64 µg/mL
CN[C@@H](CC(C)C)C(=O)N[C@@H]1C(=O)N[C@H](CC(N)=O)C(=O)N[C@@H]2C(=O)N[C@@H]3C(=O)N[C@@H](C(=O)N[C@H](C(=O)O)c4cc(O)cc(O)c4-c4cc3ccc4O)[C@@H](O)c3ccc(c(-c4cccc(C(N)=O)c4)c3)Oc3cc2cc(c3O[C@@H]2O[C@H](CO)[C@@H](O)[C@H](O)[C@H]2O[C@H]2C[C@](C)(N)[C@H](O)[C@H](C)O2)Oc2ccc(cc2)[C@@H]1O	> 64 µg/mL	> 64 µg/mL	> 64 µg/mL	> 64 µg/mL	> 64 µg/mL
CN[C@@H](CC(C)C)C(=O)N[C@@H]1C(=O)N[C@H](CC(N)=O)C(=O)N[C@@H]2C(=O)N[C@@H]3C(=O)N[C@@H](C(=O)N[C@H](C(=O)O)c4cc(O)cc(O)c4-c4cc3ccc4O)[C@@H](O)c3ccc(c(Cl)c3)Oc3cc2cc(c3O[C@H]2O[C@@H](CO)[C@H](O)[C@@H](O)[C@@H]2O[C@@H]2C[C@@](C)(N)[C@@H](O)[C@@H](C)O2)Oc2ccc(cc2)[C@@H]1O	4 µg/mL (≈ 2.83 µM)	4 µg/mL (≈ 2.83 µM)	8 µg/mL (≈ 5.65 µM)	> 64 µg/mL	64 µg/mL (≈ 45.2 µM)
CN[C@@H](CC(C)C)C(=O)N[C@@H]1C(=O)N[C@H](CC(N)=O)C(=O)N[C@@H]2C(=O)N[C@@H]3C(=O)N[C@@H](C(=O)N[C@H](C(=O)O)c4cc(O)cc(O)c4-c4cc3ccc4O)[C@@H](O)c3ccc(c(-c4ccc(-c5ccccc5)cc4)c3)Oc3cc2cc(c3O[C@@H]2O[C@H](CO)[C@@H](O)[C@H](O)[C@H]2O[C@H]2C[C@](C)(N)[C@H](O)[C@H](C)O2)Oc2ccc(cc2)[C@@H]1O	> 64 µg/mL	> 64 µg/mL	> 64 µg/mL	> 64 µg/mL	> 64 µg/mL
CN[C@@H](CC(C)C)C(=O)N[C@@H]1C(=O)N[C@H](CC(N)=O)C(=O)N[C@@H]2C(=O)N[C@@H]3C(=O)N[C@@H](C(=O)N[C@H](C(=O)O)c4cc(O)cc(O)c4-c4cc3ccc4O)[C@@H](O)c3ccc(c(-c4cccc(CN)c4)c3)Oc3cc2cc(c3O[C@@H]2O[C@H](CO)[C@@H](O)[C@H](O)[C@H]2O[C@H]2C[C@](C)(N)[C@H](O)[C@H](C)O2)Oc2ccc(cc2)[C@@H]1O	> 64 µg/mL	> 64 µg/mL	> 64 µg/mL	> 64 µg/mL	> 64 µg/mL
CCCCCC/C=C/c1cc2ccc1Oc1cc3cc(c1O[C@@H]1O[C@H](CO)[C@@H](O)[C@H](O)[C@H]1O[C@H]1C[C@](C)(N)[C@H](O)[C@H](C)O1)Oc1ccc(cc1)[C@H](O)[C@H](NC(=O)[C@@H](CC(C)C)NC)C(=O)N[C@H](CC(N)=O)C(=O)N[C@@H]3C(=O)N[C@@H]1C(=O)N[C@@H](C(=O)N[C@H](C(=O)O)c3cc(O)cc(O)c3-c3cc1ccc3O)[C@H]2O	> 64 µg/mL	> 64 µg/mL	> 64 µg/mL	> 64 µg/mL	> 64 µg/mL
CN[C@@H](CC(C)C)C(=O)N[C@@H]1C(=O)N[C@H](CC(N)=O)C(=O)N[C@@H]2C(=O)N[C@@H]3C(=O)N[C@@H](C(=O)N[C@H](C(=O)O)c4cc(O)cc(O)c4-c4cc3ccc4O)[C@@H](O)c3ccc(cc3)Oc3cc2cc(c3O[C@@H]2O[C@H](CO)[C@@H](O)[C@H](O)[C@H]2O[C@H]2C[C@](C)(N)[C@H](O)[C@H](C)O2)Oc2ccc(cc2)[C@@H]1O	8 µg/mL (≈ 5.8 µM)	8 µg/mL (≈ 5.8 µM)	32 µg/mL (≈ 23.2 µM)	> 64 µg/mL	> 64 µg/mL
CN[C@@H](CC(C)C)C(=O)N[C@@H]1C(=O)N[C@H](CC(N)=O)C(=O)N[C@@H]2C(=O)N[C@@H]3C(=O)N[C@@H](C(=O)N[C@H](C(=O)O)c4cc(O)cc(O)c4-c4cc3ccc4O)[C@@H](O)c3ccc(c(-c4ccc5[nH]ccc5c4)c3)Oc3cc2cc(c3O[C@@H]2O[C@H](CO)[C@@H](O)[C@H](O)[C@H]2O[C@H]2C[C@](C)(N)[C@H](O)[C@H](C)O2)Oc2ccc(cc2)[C@@H]1O	> 64 µg/mL	> 64 µg/mL	> 64 µg/mL	> 64 µg/mL	> 64 µg/mL
CN[C@@H](CC(C)C)C(=O)N[C@@H]1C(=O)N[C@H](CC(N)=O)C(=O)N[C@@H]2C(=O)N[C@@H]3C(=O)N[C@@H](C(=O)N[C@H](C(=O)O)c4cc(O)cc(O)c4-c4cc3ccc4O)[C@@H](O)c3ccc(c(-c4cccc(F)c4)c3)Oc3cc2cc(c3O[C@@H]2O[C@H](CO)[C@@H](O)[C@H](O)[C@H]2O[C@H]2C[C@](C)(N)[C@H](O)[C@H](C)O2)Oc2ccc(cc2)[C@@H]1O	> 64 µg/mL	> 64 µg/mL	> 64 µg/mL	> 64 µg/mL	> 64 µg/mL
CC(=O)NC[C@H]1CN(c2ccc(N3CCOCC3)c(F)c2)C(=O)O1 [LINEZOLID]		1 µg/mL (≈ 2.96 µM)			
CN[C@H](CC(C)C)C(=O)N[C@H]1C(=O)N[C@@H](CC(N)=O)C(=O)N[C@H]2C(=O)N[C@H]3C(=O)N[C@H](C(=O)N[C@H](C(=O)O)c4cc(O)cc(O)c4-c4cc3ccc4O)[C@H](O)c3ccc(c(Cl)c3)Oc3cc2cc(c3O[C@@H]2O[C@H](CO)[C@@H](O)[C@H](O)[C@H]2O[C@H]2C[C@](C)(N)[C@H](O)[C@H](C)O2)Oc2ccc(cc2Cl)[C@H]1O [VANCOMYCIN]			2 µg/mL (≈ 1.38 µM)	> 64 µg/mL	8 µg/mL (≈ 5.52 µM)
